For 14 compounds, IC50 and Activity results are on record in ChEMBL document CHEMBL1799948, “Side chain SAR of bicyclic β-lactamase inhibitors (BLIs). 2. N-Alkylated and open chain analogs of MK-8712” (Bioorg Med Chem Lett, 2011).

In one experiment the target is Beta-lactamase (Pseudomonas aeruginosa (strain ATCC 15692 / PAO1 / 1C / PRS 101 / LMG12228), UniProt P24735). Description: Inhibition of Pseudomonas aeruginosa CL5701 AmpC by spectrophotometric assay. The method, boiled down:
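AmpC from Pseudomonas aeruginosa, in 100 mM KH₂PO₄ buffer pH 7 with 0.005% BSA. Inhibitor serially diluted from DMSO and preincubated with enzyme 40 min at room temperature. Nitrocefin then added for a further 40 min. Quenched with 2.5 N acetic acid, absorbance read at 492 nm. IC₅₀ taken from semi-log plots of inhibition versus inhibitor concentration.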

Experiment [1] has as its target Beta-lactamase (Pseudomonas aeruginosa (strain ATCC 15692 / PAO1 / 1C / PRS 101 / LMG12228)) (UniProt P24735). The experiment in a line: Inhibition of AmpC in Pseudomonas aeruginosa CL5701 assessed as concentration required to reduce the imipenen MIC from 32 ug/ml to 4 ug/ml by in vitro synergy assay.

pIC50: −log10 of the molar value.

Beta-lactamase, sequence (P24735 whole entry): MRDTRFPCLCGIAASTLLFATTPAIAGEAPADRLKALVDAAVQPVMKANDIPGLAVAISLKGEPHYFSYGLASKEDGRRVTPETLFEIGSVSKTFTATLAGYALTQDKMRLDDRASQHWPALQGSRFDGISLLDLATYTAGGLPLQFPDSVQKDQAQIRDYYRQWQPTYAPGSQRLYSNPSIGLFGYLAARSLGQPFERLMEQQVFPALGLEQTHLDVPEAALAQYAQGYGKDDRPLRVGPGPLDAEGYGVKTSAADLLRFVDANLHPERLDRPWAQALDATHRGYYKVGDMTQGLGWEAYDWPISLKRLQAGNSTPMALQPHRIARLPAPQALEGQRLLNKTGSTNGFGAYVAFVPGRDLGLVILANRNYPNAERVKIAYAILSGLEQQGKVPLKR
Beta-lactamase (Pseudomonas aeruginosa (strain ATCC 15692 / PAO1 / 1C / PRS 101 / LMG12228)), sequence (P24735 27-397 limits assumed): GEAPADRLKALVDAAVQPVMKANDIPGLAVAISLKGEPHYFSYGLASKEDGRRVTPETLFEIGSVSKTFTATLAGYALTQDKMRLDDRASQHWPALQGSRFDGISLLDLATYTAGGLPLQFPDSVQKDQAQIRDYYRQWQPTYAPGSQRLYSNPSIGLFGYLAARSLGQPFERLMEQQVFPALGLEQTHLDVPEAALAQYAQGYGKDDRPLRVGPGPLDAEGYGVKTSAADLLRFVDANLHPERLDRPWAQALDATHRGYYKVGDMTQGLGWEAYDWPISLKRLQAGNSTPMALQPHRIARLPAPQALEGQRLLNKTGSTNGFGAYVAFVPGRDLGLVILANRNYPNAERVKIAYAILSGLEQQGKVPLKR

For orientation: pIC50 means the IC50 on a negative log10 scale, so that one unit is a factor of ten. As to `CC(C)NC(=O)N1CC[C@@H]2[C@H]1C(=O)N2S(=O)(=O)O`, the pIC50 on Beta-lactamase is 5.74. The Activity in experiment [1] is above 100 µM.
The corresponding values for `O=C(N[C@H]1CCCN(CCO)CC1)N1CC[C@@H]2[C@H]1C(=O)N2S(=O)(=O)O` are 6.05 and 25 µM.
In the same order, the values of `CNCCCCNC(=O)N1CC[C@@H]2[C@H]1C(=O)N2S(=O)(=O)O` are 5.46 and 25 µM.
The corresponding values for `CN(C)CCCCNC(=O)N1CC[C@@H]2[C@H]1C(=O)N2S(=O)(=O)O` are 5.80 and 25 µM.
On to `C[N+]1(C)CCC[C@H](NC(=O)N2CC[C@@H]3[C@H]2C(=O)N3S(=O)(=O)[O-])CC1`, for which the pIC50 at Beta-lactamase was 5.82. Moreover, the Activity in experiment [1] is 50 µM.
Take `CNCCCNC(=O)N1CC[C@@H]2[C@H]1C(=O)N2S(=O)(=O)O`: the pIC50 against Beta-lactamase is 5.28. In addition, in experiment [1], the Activity is 50 µM.
In the same order, the values of `CN(C)CCCCCNC(=O)N1CC[C@@H]2[C@H]1C(=O)N2S(=O)(=O)O` are 5.72 and 100 µM.
The corresponding values for `NC(=O)N1CC[C@@H]2[C@H]1C(=O)N2S(=O)(=O)O` are 4.80 and above 100 µM.
Turning to `O=C(N[C@H]1CCCN(CCCO)CC1)N1CC[C@@H]2[C@H]1C(=O)N2S(=O)(=O)O`, on Beta-lactamase, the pIC50 was 5.96. For the same compound, in experiment [1], the Activity was determined as 50 µM.
The corresponding values for `CN(C)CCN1CCC[C@H](NC(=O)N2CC[C@@H]3[C@H]2C(=O)N3S(=O)(=O)O)CC1` are 6.05 and 100 µM.
Consider `CN1CCC[C@H](NC(=O)N2CC[C@@H]3[C@H]2C(=O)N3S(=O)(=O)O)CC1`, for which the pIC50 against Beta-lactamase is 5.59. In experiment [1], the Activity is 25 µM.
Compound `CN(C)CCCNC(=O)N1CC[C@@H]2[C@H]1C(=O)N2S(=O)(=O)O` had a pIC50 on Beta-lactamase of 5.68. Moreover, the Activity in experiment [1] is 25 µM.
The corresponding values for `O=C1[C@H]2NCC[C@H]2N1S(=O)(=O)O` are below 3.60 and above 100 µM.
The corresponding values for `NCCN1CCC[C@H](NC(=O)N2CC[C@@H]3[C@H]2C(=O)N3S(=O)(=O)O)CC1` are 6.22 and 25 µM.
